NR2E3 ag-1 – NR2E3 (human) agonism; Q9Y5X4; GST-NR2E3/biotin-RetCOR TR-FRET, 1536-well; inhibition of corepressor binding, % at 4.78 µM; 0.12% of 320,000 active; AID 2300;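 active = percent inhibition above the cutoff of mean plus 3 SD of all tested compounds, set per screening campaign, cut at about 20% in these data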;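 note: 0% = DMSO wells and 100% = biotin wells as full block of FRET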
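Format: 1536-well format; test system: GST-NR2E3 and biotin-RetCOR proteins; read-out basis: percent inhibition of TR-FRET ratio; timing: 5 h incubation at 4 °C; detection: time-resolved FRET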
NR2E3 ag-2 – activates human NR2E3 receptor. Q9Y5X4. CHO-S Gal4-NCOR/VP16-NR2E3 two-hybrid, luciferase. inhibition of corepressor binding, % at 3.98 µM. 0.35% of 360,000 active. AID 602229;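 active = inhibition above the mean of all tested compounds plus 3 SD, cut at about 70% in these data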;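 note: 0% = DMSO with NR2E3 transfected cells and 100% = cells lacking NR2E3 construct; higher means lower luciferase signal from less NR2E3 corepressor binding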
Jurkat NFkB inh – lowers PMA/ionomycin-induced NF-kB signal in Jurkat cells | PMA/ionomycin-induced NF-kB luciferase reporter, luminescence | inhibition, % at 4 µM | 0.53% of 330,000 active | AID 435003; in the data active = inhibition above about 50%
697 NFkB inh – lowers PMA/ionomycin-induced NF-kB signal in 697 B cells; 0.33% of 330,000 active; 697 B-cell NF-kB luciferase reporter, 16 h; inhibition, % at 4 µM; AID 435022; in the data active = inhibition above about 35%
GalR3 antagonist – blocks the human galanin receptor 3; AID 651719; 0.44% of 360,000 active; inhibition, % at 3 µM; HEK293 GalR3-CNG cAMP membrane potential fluorescence; galR3 body fused to GalR1 C-terminus;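 active = inhibition above the screen-wide average plus 3 SD, cut at about 13% in these data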;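 note: forskolin and galanin both at EC90 stimulate the cells; cAMP rise reported by CNG channel membrane potential dye signal; 0% = forskolin plus galanin with DMSO and 100% = forskolin alone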
Target sequence (O60755 1-299 limits assumed): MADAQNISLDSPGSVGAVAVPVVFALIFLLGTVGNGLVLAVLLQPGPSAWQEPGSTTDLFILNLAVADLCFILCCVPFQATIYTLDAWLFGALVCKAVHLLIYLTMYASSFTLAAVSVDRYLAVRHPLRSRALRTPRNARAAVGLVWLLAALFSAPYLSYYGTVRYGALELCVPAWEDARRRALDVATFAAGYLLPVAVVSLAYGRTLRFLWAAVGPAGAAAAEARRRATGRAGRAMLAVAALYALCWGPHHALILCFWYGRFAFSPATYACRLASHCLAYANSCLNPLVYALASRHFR
JMJD2C inh – blocks human GASC-1 demethylase activity; GST-JMJD2C(1-420) H3K9me3 demethylation, DELFIA europium; inhibition, % at 2.35 µM; 0.069% of 330,000 active; AID 2099;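 active = more than half of a compound's replicate wells show inhibition beyond 50%, single wells judged on their own value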;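 note: signal counts dimethyl H3K9 product captured on neutravidin plate; 0% = median of DMSO wells and 100% = 0.3 times that DMSO median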
NR2E3 ag confirm – confirmation of human NR2E3 nuclear receptor agonists; shares compounds with NR2E3 ag-1; cell-free NR2E3 corepressor release, TR-FRET, 5 h; activation (reported as inhibition), % at 3.98 µM; 39% of 360 active; in the data active = activation above about 20%
PPARg-NCOR2 ctr – releases PPARgamma from NCOR2 in NR2E3 counter-screen; inhibition, % at 3.98 µM; shares compounds with NR2E3 ag-1; 45% of 360 active; TR-FRET PPARg-NCOR2 coregulator interaction, biochemical; in the data active = inhibition above about 20%;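 note: 0% = DMSO vehicle and 100% = wells without protein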
Active calls of the source: *. Shown are actives, neighbours in structure and some others; about 1.5% of the full set was active somewhere.

Results for CCN(CC)c1ccc2c(-c3ccc(S(=O)(=O)O)cc3S(=O)(=O)[O-])c3ccc(=[N+](CC)CC)cc-3oc2c1 ?
NR2E3 ag-1: 46*; NR2E3 ag-2: 5; Jurkat NFkB inh: 23; 697 NFkB inh: 25; JMJD2C inh: 4; NR2E3 ag confirm: 41*; PPARg-NCOR2 ctr: 48*

What do the screens show for `Cc1ccc(S(=O)(=O)N2CCC(C(=O)OCC(=O)N(C)C3CCS(=O)(=O)C3)CC2)cc1C` (stereo not drawn)?
NR2E3 ag-1: 1; NR2E3 ag-2: 10; Jurkat NFkB inh: -6; 697 NFkB inh: 16; GalR3 antagonist: -4; JMJD2C inh: -13

Results for COCCNC(=O)c1ccc(-n2c(SCc3ccncc3)nc3ccccc3c2=O)cc1 ?
NR2E3 ag-1: 3; NR2E3 ag-2: -7; Jurkat NFkB inh: 3; 697 NFkB inh: 14; GalR3 antagonist: 0; JMJD2C inh: 7

Results for O=C(Nc1ccccn1)c1ccc(C(=O)Nc2ccccn2)cc1 ?
NR2E3 ag-1: 4; NR2E3 ag-2: -16; Jurkat NFkB inh: -45; 697 NFkB inh: -1; JMJD2C inh: -3

How did O=C(C1=C(O)C(=O)N(CCN2CCOCC2)C1c1ccc(F)cc1)c1cc2ccccc2o1 (stereo not drawn) do in these assays?
NR2E3 ag-1: 27*; NR2E3 ag-2: -3; Jurkat NFkB inh: 2; 697 NFkB inh: 4; GalR3 antagonist: 1; JMJD2C inh: -4; NR2E3 ag confirm: 31*; PPARg-NCOR2 ctr: 32*

Results for CN(Cc1nc(Cc2cccc(C(F)(F)F)c2)no1)C1CC(C)(C)NC(C)(C)C1 ?
NR2E3 ag-1: -3; NR2E3 ag-2: -6; Jurkat NFkB inh: -17; 697 NFkB inh: -2; GalR3 antagonist: -5; JMJD2C inh: 39

Results for COCCNC(=S)N(C)[C@H]1C[C@H]2c3[nH]c4ccccc4c3CCN2C(=O)[C@H]1[C@H](C)O ?
GalR3 antagonist: -1

Results for Cc1cc(SCC(=O)NC2CCCC2)nc2ccccc12 ?
NR2E3 ag-1: 22*; NR2E3 ag-2: -10; Jurkat NFkB inh: 6; 697 NFkB inh: 13; GalR3 antagonist: -10; JMJD2C inh: -14; NR2E3 ag confirm: 8; PPARg-NCOR2 ctr: 5

How did CCNC(=O)C1(C)CCN(C(=O)c2cccs2)C1 (stereo not drawn) do in these assays?
NR2E3 ag-2: -24

How did CCCCCn1c(NC(=O)c2ccco2)c(S(=O)(=O)c2ccc(C)cc2)c2nc3ccccc3nc21 do in these assays?
NR2E3 ag-1: 20*; NR2E3 ag-2: -7; Jurkat NFkB inh: 24; 697 NFkB inh: -7; GalR3 antagonist: -4; JMJD2C inh: -3; NR2E3 ag confirm: 9; PPARg-NCOR2 ctr: 42*

What do the screens show for `CCc1cc2cc3c(cc2nc1SCC(=O)Nc1cc(C)on1)OCO3`?
NR2E3 ag-1: 23*; NR2E3 ag-2: -14; Jurkat NFkB inh: -7; 697 NFkB inh: 3; GalR3 antagonist: -4; JMJD2C inh: 5; NR2E3 ag confirm: 51*; PPARg-NCOR2 ctr: 62*

What do the screens show for `CCOC(=O)C1CCCN(C(=O)c2ccc(-c3ccc([N+](=O)[O-])cc3)o2)C1` (stereo not drawn)?
NR2E3 ag-1: 5; NR2E3 ag-2: -17; Jurkat NFkB inh: 5; 697 NFkB inh: -7; GalR3 antagonist: -1; JMJD2C inh: 8

Results for CCC1(C)Cc2ccccc2-c2[nH]c(=S)[nH]c(=O)c21 (stereo not drawn) ?
NR2E3 ag-1: 31*; NR2E3 ag-2: 12; Jurkat NFkB inh: 10; 697 NFkB inh: 1; GalR3 antagonist: -8; JMJD2C inh: 5; NR2E3 ag confirm: 20*; PPARg-NCOR2 ctr: 17

How did COc1ccc2nc(NC(=O)CSc3nc4ccccc4o3)sc2c1 do in these assays?
NR2E3 ag-1: 20*; NR2E3 ag-2: 14; Jurkat NFkB inh: -26; 697 NFkB inh: -67; GalR3 antagonist: -4; JMJD2C inh: -4; NR2E3 ag confirm: 9; PPARg-NCOR2 ctr: 16

Screening data: PubChem BioAssay, several laboratories
